# Key:
# Cerebellum = assay: Biodistribution in Sprague-Dawley rat cerebellum at 2.2 MBq/120 uL, iv after 5 mins by gamma counting; assay type: ADME, organism-based; settings: in vivo
# Summary of the method: (§1)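 Adult male SD rats, isoflurane (2-3%)/oxygen anesthesia, tail-vein injection of ~2.2 MBq/120 μL tracer in 10% ethanol in saline; euthanized under anesthesia at the stated time (n = 4 per time point). Brain dissected into regions, remainder kept for total brain; organs, blood, bone collected and weighed, gamma-counted against a standard dilution of injectate; %ID/g calculated.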
# Muscle tissue = assay: Biodistribution in Sprague-Dawley rat muscle at 2.2 MBq/120 uL, iv after 60 mins by gamma counting; assay type: ADME, organism-based; settings: in vivo, 1 h; summary of the method: as §1
# Kidney [1] = assay: Biodistribution in Sprague-Dawley rat kidney at 2.2 MBq/120 uL, iv after 60 mins by gamma counting; assay type: ADME, organism-based; settings: in vivo, 1 h; summary of the method: as §1
# Heart = assay: Biodistribution in Sprague-Dawley rat heart at 2.2 MBq/120 uL, iv after 30 mins by gamma counting; assay type: ADME, organism-based; settings: in vivo, 0.5 h; summary of the method: as §1
# Kidney [2] = assay: Biodistribution in Sprague-Dawley rat kidney at 2.2 MBq/120 uL, iv after 5 mins by gamma counting; assay type: ADME, organism-based; settings: in vivo; summary of the method: as §1
# Striatum = assay: Biodistribution in Sprague-Dawley rat striatum at 2.2 MBq/120 uL, iv after 120 mins by gamma counting; assay type: ADME, organism-based; settings: in vivo, 2 h; summary of the method: as §1
# Bone [3] = assay: Biodistribution in Sprague-Dawley rat bone at 2.2 MBq/120 uL, iv after 30 mins by gamma counting; assay type: ADME, organism-based, Bone element; settings: in vivo, 0.5 h; summary of the method: as §1
# Rattus norvegicus [4] = assay: Biodistribution in Sprague-Dawley rat total brain at 2.2 MBq/120 uL, iv after 30 mins by gamma counting; assay type: ADME, organism-based; settings: in vivo, 0.5 h
# Summary of the method: (§2)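 Injected by tail vein in 10% ethanol in saline into adult male SD rats under 2-3% isoflurane/oxygen anesthesia. Rats were killed under anesthesia, n = 4 per time point. Total brain and other tissues were weighed and gamma-counted against a standard dilution of the injectate. Values are %ID/g.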
# [5] = Drug uptake in cynomolgus monkey striatum at 296 to 410 MBq administered via venous catheter after 120 mins by microPET imaging; assay type: ADME, Macaca fascicularis; settings: in vivo, iv, 2 h
# Summary of the method: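 Male cynomolgus monkeys (6-8 kg) were fasted 12 h, induced with ketamine/glycopyrrolate i.m., then kept on 0.75-2.0% isoflurane at 37 °C. After a transmission scan for attenuation correction, a 2 h dynamic microPET scan was acquired. Framing was 3×1, 4×2, 3×3, 20×5 min. Striatal uptake was read as SUV from time-activity curves, with cerebellum as reference.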
# Spleen [6] = assay: Biodistribution in Sprague-Dawley rat spleen at 2.2 MBq/120 uL, iv after 5 mins by gamma counting; assay type: ADME, organism-based; settings: in vivo; summary of the method: as §1
# Cortex = assay: Biodistribution in Sprague-Dawley rat cortex at 2.2 MBq/120 uL, iv after 5 mins by gamma counting; assay type: ADME, organism-based; settings: in vivo; summary of the method: as §1
# Blood = assay: Biodistribution in Sprague-Dawley rat blood at 2.2 MBq/120 uL, iv after 60 mins by gamma counting; assay type: ADME, organism-based; settings: in vivo, 1 h; summary of the method: as §1
# Liver [7] = assay: Biodistribution in Sprague-Dawley rat liver at 2.2 MBq/120 uL, iv after 60 mins by gamma counting; assay type: ADME, organism-based; settings: in vivo, 1 h; summary of the method: as §1
# Lung = assay: Biodistribution in Sprague-Dawley rat lung at 2.2 MBq/120 uL, iv after 60 mins by gamma counting; assay type: ADME, organism-based; settings: in vivo, 1 h; summary of the method: as §1
# Rattus norvegicus [8] = assay: Biodistribution in Sprague-Dawley rat fat at 2.2 MBq/120 uL, iv after 120 mins by gamma counting; assay type: ADME, organism-based, Adipose tissue; settings: in vivo, 2 h; summary of the method: as §1
# Spleen [9] = assay: Biodistribution in Sprague-Dawley rat spleen at 2.2 MBq/120 uL, iv after 120 mins by gamma counting; assay type: ADME, organism-based; settings: in vivo, 2 h; summary of the method: as §1
# Liver [10] = assay: Biodistribution in Sprague-Dawley rat liver at 2.2 MBq/120 uL, iv after 120 mins by gamma counting; assay type: ADME, organism-based; settings: in vivo, 2 h; summary of the method: as §1
# Rattus norvegicus [11] = assay: Biodistribution in Sprague-Dawley rat total brain at 2.2 MBq/120 uL, iv after 5 mins by gamma counting; assay type: ADME, organism-based; settings: in vivo; summary of the method: as §2
# Bone [12] = assay: Biodistribution in Sprague-Dawley rat bone at 2.2 MBq/120 uL, iv after 120 mins by gamma counting; assay type: ADME, organism-based, Bone element; settings: in vivo, 2 h; summary of the method: as §1
smiles,measurement,setting,value
"O=C(c1ccc(F)cc1)C1CCN(C2Cc3c(cccc3OCC[18F])CC2O)CC1 (single isomer, unassigned; (-))",Drug uptake,Cerebellum,0.593 % ID/g
same,Drug uptake,Muscle tissue,0.253 % ID/g
same,Drug uptake,Kidney [1],0.604 % ID/g
same,Drug uptake,Heart,0.39 % ID/g
same,Drug uptake,Kidney [2],2.363 % ID/g
same,Drug uptake,Striatum,0.761 % ID/g
same,Drug uptake,Bone [3],0.369 % ID/g
same,Drug uptake,Rattus norvegicus [4],0.482 % ID/g
same,Drug uptake,[5],Not Active
same,Drug uptake,Spleen [6],1.265 % ID/g
same,Drug uptake,Cortex,0.777 % ID/g
same,Drug uptake,Blood,0.338 % ID/g
same,Drug uptake,Liver [7],0.456 % ID/g
same,Drug uptake,Lung,0.738 % ID/g
same,Drug uptake,Rattus norvegicus [8],0.56 % ID/g
same,Drug uptake,Spleen [9],0.376 % ID/g
same,Drug uptake,Liver [10],0.382 % ID/g
same,Drug uptake,Rattus norvegicus [11],0.684 % ID/g
same,Drug uptake,Bone [12],0.537 % ID/g
